Laboratory results reported in publication PMC8693849 (RSC Advances, 2021).
Values after ≈ are worked out from the molar mass of the structure shown.

Columns and labels:
P. fluorescens (S 97) = assay: Agar diffusion method, zone of inhibition; assay type: cell-based, Pseudomonas fluorescens; details: for zone of inhibition at 10 µg/mL / zone of inhibition at 15 µg/mL: Pseudomonas fluorescens, 24 h, read-out: Diameter of zone inhibition; for Diameter of zone inhibition: P. fluorescens (S 97), average of triplicate
Method in brief: (§1)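 Bacterial strains were tested by agar diffusion on nutrient agar (peptone 5 and meat extract 3 g L⁻¹ in distilled water, pH 7.0, 2% agar, autoclaved 121 °C for 20 min). Each test compound (1 mg) was dissolved in 1 mL DMSO and made up to 10 mL with sterile water (100 μg mL⁻¹ stock). The solution was placed in the agar, and inhibition zones were measured after 24 h incubation. Values are the mean of triplicate readings.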

[1] = tested on: P. phaseolicola (GSPB 2828); assay: Agar diffusion method, zone of inhibition; assay type: cell-based, Pseudomonas phaseolicola; details: for zone of inhibition at 10 µg/mL / zone of inhibition at 15 µg/mL: Pseudomonas, 24 h, read-out: Diameter of zone inhibition; for Diameter of zone inhibition: P. phaseolicola (GSPB 2828), 15 μg mL^−1, 24 h, average of triplicate
Method in brief: as §1

[2] = tested on: K. pneumoniae (MDR clinical isolate); assay: Zone of inhibition against MDR clinical isolate; assay type: cell-based; details: for zone of inhibition at 15 µg/mL: Klebsiella pneumoniae, read-out: Diameter of zone inhibition; for Diameter of zone inhibition: MDR K. pneumoniae clinical isolate, 15 μg mL^−1
S. aureus (ATCC 25923) = assay: Agar diffusion method, zone of inhibition; assay type: cell-based, Staphylococcus aureus; details: for zone of inhibition at 10 µg/mL / zone of inhibition at 15 µg/mL: Staphylococcus aureus, ATCC25923, 24 h, read-out: Diameter of zone inhibition; for Diameter of zone inhibition: S. aureus (ATCC 25923), 15 μg mL^−1, 24 h, average of triplicate
Method in brief: as §1

S. pyogenes (ATCC 19615) = assay: Agar diffusion method, zone of inhibition; assay type: cell-based, Streptococcus pyogenes; details: Streptococcus pyogenes, ATCC19615, 24 h, read-out: Diameter of zone inhibition
[3] = tested on: MRSA1 (methicillin resistant S. aureus); assay: Zone of inhibition against MDR clinical isolate; assay type: cell-based; details: for zone of inhibition at 15 µg/mL: Staphylococcus aureus, read-out: Diameter of zone inhibition; for Diameter of zone inhibition: MRSA1 clinical isolate, 15 μg mL^−1
C. albicans = assay: Agar diffusion method, zone of inhibition; assay type: cell-based, Candida albicans; details: for zone of inhibition at 10 µg/mL / zone of inhibition at 15 µg/mL: Candida albicans, 24 h, read-out: Diameter of zone inhibition; for Diameter of zone inhibition: C. albicans, average of triplicate
Method in brief: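 For agar diffusion against C. albicans, each test compound (1 mg) was dissolved in 1 mL DMSO and diluted to 10 mL with sterile water (100 μg mL⁻¹ stock). The solution was placed in the agar, and the inhibition zone diameter was read after 24 h. Values are the average of triplicate readings.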

Gram-negative bacteria = assay: Agar diffusion method; assay type: cell-based, P. phaseolicola (GSPB 2828) and P. fluorescens (S 97); details: summary of Table 1
Method in brief: as §1

Gram-positive bacteria = assay: Agar diffusion method; assay type: cell-based, S. aureus (ATCC 25923) and S. pyogenes (ATCC 19615); details: summary of Table 1
Method in brief: as §1

[4] = tested on: MRSA1 (methicillin resistant S. aureus); assay: Minimal inhibitory concentration; assay type: cell-based
Method in brief: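 Broth microdilution against MDR clinical isolates: 80 μl Mueller–Hinton broth plus 20 μl tween 80 received 100 μl test compound, then two-fold serial dilution. Each well was inoculated with 100 μl of 0.5 McFarland suspension ([…]) and incubated covered at 35 ± 2 °C for 24 h. MIC is the lowest concentration inhibiting growth.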

[5] = MRSA1 clinical isolate, Table 2

Compound	zone of inhibition at 10 µg/mL (P. fluorescens (S 97))	zone of inhibition at 15 µg/mL (P. fluorescens (S 97))	zone of inhibition at 10 µg/mL [1]	zone of inhibition at 15 µg/mL [1]	zone of inhibition at 15 µg/mL [2]	zone of inhibition at 10 µg/mL (S. aureus (ATCC 25923))	zone of inhibition at 15 µg/mL (S. aureus (ATCC 25923))	zone of inhibition at 10 µg/mL (S. pyogenes (ATCC 19615))	zone of inhibition at 15 µg/mL (S. pyogenes (ATCC 19615))	zone of inhibition at 15 µg/mL [3]	zone of inhibition at 10 µg/mL (C. albicans)	zone of inhibition at 15 µg/mL (C. albicans)	Activity against Gram-negative bacteria (Gram-negative bacteria)	Activity against Gram-positive bacteria (Gram-positive bacteria)	further results
O=C(N[C@H](CO)[C@H](O)c1ccc([N+](=O)[O-])cc1)C(Cl)Cl [Chloramphenicol, reference compound]	30 mm	30 mm	25 mm	25 mm	–	–	–	–	–	–	–	–	–	–	–
CC(C(=O)O)N1C2=NC(c3ccc(Cl)cc3)C3=C(CCCC3=O)N2NC1(C)c1ccccc1O (centres unmarked) [Compound 6, 2-(5-(4-Chlorophenyl)-2-(2-hydroxyphenyl)-2-methyl-6-oxo-1,2,6,7,8,9-hexahydro-[1,2,4]triazolo[1,5-a]quinazolin-3(5H)-yl)propanoic acid]	19 mm	–	–	29 mm	22 mm	15 mm	25 mm	10 mm	24 mm	10 mm	7 mm	8 mm	active	–	–
Clc1ccccc1C(c1ccccc1)(c1ccccc1)n1ccnc1 [Clotrimazole, reference compound]	–	–	–	–	–	–	–	–	–	–	36 mm	44 mm	–	–	–
2-(5-(4-Chlorophenyl)-6-cyano-2-(2-hydroxyphenyl)-7-imino-2-methyl-1,2-dihydro-[1,2,4]triazolo[1,5-a]pyrimidin-3(7H)-yl)-3-(1H-indol-3-yl)propanoic acid [Compound 8d]	–	–	–	–	–	–	–	–	–	–	–	–	–	active	Diameter of zone inhibition [2]: 10 mm; Diameter of zone inhibition (P. fluorescens (S 97); 10 μg mL^−1, 24 h): 12 mm; Diameter of zone inhibition (P. fluorescens (S 97); 15 μg mL^−1, 24 h): 22 mm; Diameter of zone inhibition (S. aureus (ATCC 25923)): 29 mm; Diameter of zone inhibition [1]: 24 mm; Diameter of zone inhibition [3]: 25 mm; Diameter of zone inhibition (C. albicans; 10 μg mL^−1, 24 h): 6 mm; Diameter of zone inhibition (C. albicans; 15 μg mL^−1, 24 h): 7 mm; MIC [4, 5]: 50 µg/mL
CC(=O)C1=C(C)N2NC(C)(c3ccccc3O)N(C(C)C(=O)O)C2=NC1c1ccc(Cl)cc1 (centres unmarked) [Compound 2b, 2-(6-Acetyl-5-(4-chlorophenyl)-2-(2-hydroxyphenyl)-2,7-dimethyl-1,2-dihydro-[1,2,4]triazolo[1,5-a]pyrimidin-3(5H)-yl)propanoic acid]	15 mm	29 mm	16 mm	–	25 mm	12 mm	–	10 mm	–	8 mm	6 mm	8 mm	active	–	–
CCOC(=O)C1=C(C)N2NC(C)(c3ccccc3O)N(C(C)C(=O)O)C2=NC1c1ccc(Cl)cc1 (centres unmarked) [Compound 3b, 2-(5-(4-Chlorophenyl)-6-(ethoxycarbonyl)-2-(2-hydroxyphenyl)-2,7-dimethyl-1,2-dihydro-[1,2,4]triazolo[1,5-a]pyrimidin-3(5H)-yl)propanoic acid]	–	–	–	–	27 mm	12 mm	25 mm	–	24 mm	12 mm	10 mm	12 mm	active	–	–
CCOC(=O)C1=C(C)N2NC(C)(c3ccccc3O)N(C(Cc3c[nH]c4ccccc34)C(=O)O)C2=NC1c1ccc(Cl)cc1 (centres unmarked) [Compound 3d, 2-(5-(4-Chlorophenyl)-6-(ethoxycarbonyl)-2-(2-hydroxyphenyl)-2,7-dimethyl-1,2-dihydro-[1,2,4]triazolo[1,5-a]pyrimidin-3(5H)-yl)-3-(1H-indol-3-yl)propanoic acid]	10 mm	–	11 mm	23 mm	6 mm	–	–	–	–	6 mm	9 mm	10 mm	–	active	–
CC(C(=O)O)N1C2=NC(c3ccc(Cl)cc3)C3=C(CC(C)(C)CC3=O)N2NC1(C)c1ccccc1O (centres unmarked) [Compound 7, 2-(5-(4-Chlorophenyl)-2-(2-hydroxyphenyl)-2,8,8-trimethyl-6-oxo-1,2,6,7,8,9-hexahydro-[1,2,4]triazolo[1,5-a]quinazolin-3(5H)-yl)propanoic acid]	–	–	19 mm	–	20 mm	15 mm	23 mm	12 mm	20 mm	8 mm	10 mm	11 mm	active	–	–
CC(=O)C1=C(C)N2NC(c3ccccc3O)N(C(Cc3c[nH]c4ccccc34)C(=O)O)C2=NC1c1ccc(Cl)cc1 (centres unmarked) [Compound 2c, 2-(6-Acetyl-5-(4-chlorophenyl)-2-(2-hydroxyphenyl)-7-methyl-1,2-dihydro-[1,2,4]triazolo[1,5-a]pyrimidin-3(5H)-yl)-3-(1H-indol-3-yl)propanoic acid]	12 mm	22 mm	11 mm	23 mm	8 mm	–	–	–	–	26 mm	6 mm	9 mm	–	active	MIC ([4]; MRSA1, Table 4): 25 µg/mL (≈ 43.9 µM); SI (selectivity index, CC50/MIC) ([4]; MRSA1 vs VERO cells): 10; MIC ([4]; Staphylococcus aureus): 25 µg/mL (≈ 43.9 µM)
CC(=O)OCC1=C(C(=O)O)N2C(=O)[C@@H](NC(=O)Cc3cccs3)[C@H]2SC1 [Cephalothin, reference compound]	–	–	–	–	–	28 mm	28 mm	30 mm	30 mm	–	–	–	–	–	–
2-(5-(4-Chlorophenyl)-6-cyano-2-(2-hydroxyphenyl)-7-imino-1,2-dihydro-[1,2,4]triazolo[1,5-a]pyrimidin-3(7H)-yl)-3-(1H-indol-3-yl)propanoic acid [Compound 8c]	–	–	–	–	–	–	–	–	–	–	–	–	–	active	Diameter of zone inhibition [2]: 12 mm; Diameter of zone inhibition (P. fluorescens (S 97); 10 μg mL^−1, 24 h): 13 mm; Diameter of zone inhibition (P. fluorescens (S 97); 15 μg mL^−1, 24 h): 23 mm; Diameter of zone inhibition (S. aureus (ATCC 25923)): 30 mm; Diameter of zone inhibition [1]: 24 mm; Diameter of zone inhibition [3]: 28 mm; Diameter of zone inhibition (C. albicans; 10 μg mL^−1, 24 h): 8 mm; Diameter of zone inhibition (C. albicans; 15 μg mL^−1, 24 h): 11 mm; MIC [4, 5]: 50 µg/mL
CC(=O)C1=C(C)N2NC(c3ccccc3O)N(C(C)C(=O)O)C2=NC1c1ccc(Cl)cc1 (centres unmarked) [Compound 2a, 2-(6-Acetyl-5-(4-chlorophenyl)-2-(2-hydroxyphenyl)-7-methyl-1,2-dihydro-[1,2,4]triazolo[1,5-a]pyrimidin-3(5H)-yl)propanoic acid]	16 mm	–	–	–	–	10 mm	16 mm	12 mm	–	–	–	–	–	–	–
CC(C(=O)O)N1C2=NC(c3ccc(Cl)cc3)c3c([nH]c(=O)[nH]c3=O)N2NC1(C)c1ccccc1O (centres unmarked) [Compound 5, 2-(5-(4-Chlorophenyl)-2-(2-hydroxyphenyl)-2-methyl-6,8-dioxo-1,2,6,7,8,9-hexahydropyrimido[5,4-e][1,2,4]triazolo[1,5-a]pyrimidin-3(5H)-yl)propanoic acid]	15 mm	28 mm	–	30 mm	23 mm	–	26 mm	11 mm	25 mm	8 mm	7 mm	9 mm	active	–	–
